Results reported in the EternaBench riboswitch data.

Test system: MS2 coat protein
Assay: apparent Kd, MS2 coat protein; higher = weaker binding; RNA-MaP array; FMN 200 µM where present
In short: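 The apparent Kd comes from binding curves fitted cluster by cluster, filtered, and summarised as a median. Those curves followed SNAP-549-labelled MS2 coat protein from 0.7 or 1.5 nM, doubling to 3 µM, on Illumina sequencing-chip clusters where stalled E. coli RNA polymerase had transcribed the designs, without and then with constant ligand. The buffer was 100 mM Tris-HCl pH 7.5, 80 mM KCl, 4 mM MgCl2, BSA, DTT, yeast tRNA and Tween-20, and green signal was normalised to red-channel RNA signal and control-cluster median Fmax.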

[1] = designed as: OFF switch for flavin mononucleotide, no ligand
[2] = ligand present: flavin mononucleotide, designed as: OFF switch for flavin mononucleotide
[3] = designed as: ON switch for flavin mononucleotide, no ligand
[4] = ligand present: flavin mononucleotide, designed as: ON switch for flavin mononucleotide

Row | Sequence | apparent Kd [1] | apparent Kd [2] | apparent Kd [3] | apparent Kd [4]
1 | AUCUAAGAAUUAAUUGUGACUGACAGAAGGCAAUAGAAUGAGACCGACAUGAGGAUCACCCAUGUUGAGGAUAUGUCUUGCUAC | 6.53 nM | 6.74 nM |  | 
2 | AUCUCCUCUGUCAGGAUAUAUAAACUGUUGCAGUGGUAGAAGGGACAUGAGGAUCACCCAUGUAAUAUAAAUAA | 25.6 nM | 71.5 nM |  | 
3 | AUCUCGUCAGGAUAUUGGAUUUGGAUUGAAAGGUUUAGGUUUAAGAAGGGACAUGAGGAUCACCCAUGUCUGGU | 21.8 nM | 21.5 nM |  | 
4 | AUCUUGAGAGGAUAUACAUGAGGAUCACCCAUGUUGCUAACACCAUGCGGUCAUUUGCGUAGAAGGCUCAUCCG | 26.2 nM | 104 nM |  | 
5 | AUCUUUGACUUUACUAGAAUAGGGCAGGAUAUACAUGAGGAUCACCCAUGUUAAGCACGUAAGAGGUAGAAGGGCCCUUGUCAU | 16.1 nM | 13.6 nM |  | 
6 | AUGAAAUACUAGCACGGCGCGGCACAGGAUAUGCCUCAACAUGAGGAUCACCCAUGUCACUGUAGGUAGAAGGGUGUUAGCGAA |  |  | 18.4 nM | 5.52 nM
7 | AUGACCUCAGUCAGGAUAUCGGCGCGGUGACGACUCGAGAAGGGACAUGAGGAUCACCCAUGUCUCGAUUAUAG | 15.4 nM | 22.2 nM |  | 
8 | AUGAGAAUUGUUAGGAUAUCCGUAAGUAAGUACUGGGAGAAGGGACAUGAGGAUCACCCAUGUGAUAGCCGACU | 102 nM | 80.6 nM |  | 
9 | AUGAGAGCAGGAUAUGCAGGUGUGCCGGAAGAAAGAAGAAGACAUGAGGAUCACCCAUGUAGAAGGGCUAGCCC | 19.1 nM | 15.6 nM |  | 
10 | AUGAGGUCAGGAUAUGCAUGGCGGGACUUGCGUCGUGGCGUGCAGAAGGGACAUGAGGAUCACCCAUGUGGAGG | 177 nM | 249 nM |  | 
11 | AUGAGGUCAGGAUAUGCAUGGCGGGACUUGCGUCGUGGCGUGGAGAAGGGACAUGAGGAUCACCCAUGUGGAGC | 56.6 nM | 64.7 nM |  | 
12 | AUGCCUUAUGUAGGAUAUGCAUAGCGUUGCUAUGCAGAAGGACAUGAGGAUCACCCAUGUAUGUUAUCAUUACAUAUCUGGCAU | 27.6 nM | 271 nM |  | 
13 | AUGCUAUACGAAGGAUAUGGUUACAUGAGGAUCACCCAUGUUAUUCUUGUUUUCUUGUUUAUGUUCCAGAAGGUCGUAUAGCUA | 47.3 nM | 38.2 nM |  | 
14 | AUGCUUCACACAGGAUAUACAUGAGGAUCACCCAUGUGUCCACCGUAGCUGACACGAGCUACGCGGUAGAAGGGUGUGAAGCAU | 18 nM | 33.3 nM |  | 
15 | AUGCUUUAUGUAGGAUAUUCAAACAAAGAGAAUGGAGAAGGACAUGAGGAUCACCCAUGUAGAAUGAUGUUAGAUAUCAUAUAU | 16.3 nM | 14.4 nM |  | 
16 | AUGGACAGCAUAGACACAUAGUAACGAGAAGGUACACAUGAGGAUCACCCAUGUACAGUCAGAAGUAAGGAUAUUGAAUGGUAG |  |  | 36.4 nM | 27.4 nM
17 | AUGGACGUCGUAGGAUAUGUAGGAUUCUCGUACAUGAGGAUCACCCAUGUUGACGUCGAGGUCGGACAGAAGGGCGGUGUCUAU |  |  | 20.9 nM | 8.65 nM
18 | AUGGAUAUCACAGGAUAUGAUAUGGAUACCAUAUCAGAAGGGUGAUCCAUCCUAUGUAAAUACAUGAGGAUCACCCAUGUGUCC |  |  | 15.1 nM | 31.6 nM
19 | AUGGAUAUCACAGGAUAUGCUAAGGAUACCUUAGCAGAAGGGUGAUCCAUCCUAUGGCUGUACAUGAGGAUCACCCAUGUGUCA |  |  | 331 nM | 41.4 nM
20 | AUGGAUAUCACAGGAUAUGCUAUGGAUACCAUAGCAGAAGGGUGAUCCAUCCUAUGUAAAUACAUGAGGAUCACCCAUGUGUCC |  |  | 50 nM | 35.7 nM
21 | AUGGGACAUGAGGAUCACCCAUGUUAGGAUAUCUCCUUAGUAACGAUCAGGCUAUAGGAGAGAAGGAACGGUCC | 258 nM | 272 nM |  | 

Row | Sequence | apparent Kd [1] | apparent Kd [2] | apparent Kd [3] | apparent Kd [4]
22 | AUGGGUUAAGGAGGAUAUAGAGGGAGGAGUAGACAUGAGGAUCACCCAUGUAUUUAAUUAGUUUACUAGAAGGCUUGUGAUUGU |  |  | 56 nM | 75.7 nM
23 | AUGGUACAUGAGGAUCACCCAUGUCAGGAUAUCGGCUGUGACGUGAAAAGAGUGUUGGCGAGAAGGGACUGCAA | 39.7 nM | 45.6 nM |  | 
24 | AUGGUGACGUAGAAGGGUGACAUGAGGAUCACCCAUGUGCCGAUAUAUCUCGAGAUAUGUCGGCCACAGGAUAUACGUGCCAUC |  |  | 150 nM | 158 nM
25 | AUGUCGCUAGGAGGAUAUACAUGAUCUCGCACAUGUACCGCUCACGCCACAUGAGGAUCACCCAUGUAGAAGGCCUAGAGAGGU | 18.6 nM | 54.8 nM |  | 
26 | AUGUGGUGCGUAGGAUAUCAUUGAGGGAAACCCUGAGAAGGACGUGAGGACAUGAGGAUCACCCAUGUGGAUCACCCAUGUCAU | 196 nM | 253 nM |  | 
27 | AUGUUACAUGAGGAUCACCCAUGUGAGGAUAUGUGUACCCGUAAAAAAGUGUCGGGCCAUAGAAGGCAUUUGGA | 48.4 nM | 49.9 nM |  | 
28 | AUUAAACAUGAGGAUCACCCAUGUGAGGAUAUGCAAAAAAAAUUAUAUUAAAAAAAAAGCAGAAGGCACAUAUA | 54.7 nM | 94.6 nM |  | 
29 | AUUAAUAAUCGAGGAUAUCACGUCGAAUAGACGUGAGAAGGCGAUCAUAACAUGAGGAUCACCCAUGUAUUACAUGAAGUUAAU |  |  | 27.5 nM | 23.9 nM
30 | AUUAAUCAGCAGGAUAUAAGUAUCUGAAGGUGGUUAGAAGGGCUGACAUGAGGAUCACCCAUGUGCUCUUCGUG | 11.7 nM | 18.8 nM |  | 
31 | AUUACGUCAGGAUAUCUGAUGUCUAACUUCGGUUAGACAUCAGAGAAGGGACAUGAGGAUCACCCAUGUAAUAG | 54.5 nM | 56.2 nM |  | 
32 | AUUAUACAUGAGGAUCACCCAUGUAAUUAAUUAAUUAAGAUCUAGGAUAUCAGCUCGAUUAGAGCUGAGAAGGAGAUCACAUGU |  |  | 29.9 nM | 18.7 nM
33 | AUUAUAUAGAUAGGAUAUUGAUUAUUAUUUUAACAUGAGGAUCACCCAUGUAGCCUUAUGUAUAACAAGAAGGAUCAUUUAUUA | 161 nM | 181 nM |  | 
34 | AUUAUUUCAUGAGGAUAUGGCACCUUAUUGGUGCCAGAAGGCAUGUCUAUUGACAUGAGGAUCACCCAUGUAUUAAAUUAUAUA |  |  | 621 nM | 45.3 nM
35 | AUUCACCGAGGAUAUACAUGAGGAUCACCCAUGUAAAAGAAACGGUGCCAUCGGUCGUGUAGAAGGUGGUGUUA | 16.6 nM | 16.1 nM |  | 
36 | AUUCUAAUAGCAGGAUAUCCCAGUAUCCUAAGUCAAAAGUUUUUGACAUGAGGAUCACCCAUGUGGGAGAAGGGCUCUGGAUAA | 111 nM | 65.8 nM |  | 
37 | AUUGGUGGUGUAGGAUAUAACAGCAGCUGUGGUACCGUGUGUUAAGGACAUGAGGAUCACCCAUGUUAGAAGGACACUGUCCAG | 436 nM | 75.8 nM |  | 
38 | AUUGUAUAGGAAGGAUAUAGAAUAUUAUUUUAACAUGAGGAUCACCCAUGUAACCUUAUGUGUAGCUAGAAGGUCCGUUUAUUA | 110 nM | 162 nM |  | 
39 | AUUUAACCCAGCGGUGCUGAUGCACAUGAGGAUCACCCAUGUAGAAGGCAGCUAGACACUUAAGCUGAGGAUAUACAUGUAAGA | 15.6 nM | 63.3 nM |  | 
40 | AUUUAAUUUAAUAAGAUCACAUGAGGAUCACCCAUGUAUAUAUAGGAUAUCAGCUCGAAUAGAGCUGAGAAGGAUAUAUACUAU | 326 nM | 323 nM |  | 
41 | AUUUAGUGCGAGAAGGCGUGGUCACAUGAGGAUCACCCAUGUCAGUACACGAGGAUAUCGAUUCGCUAUGUAAACAUAUGCGAC |  |  | 66.8 nM | 6.62 nM
42 | AUUUAUGGCCAGAAGGACAUGAGGAUCACCCAUGUAGGAUAUGGACGAUUUUGCUCGGCGGUUUGUUAAGGAAGCACCGGUGGU |  |  | 14.3 nM | 7.23 nM
